According to ChEMBL document CHEMBL3817823 (J Med Chem, 2016):
Calls of active or inactive are those of the source. No cut-off for these calls is given here.

What was measured:
[1] = target: Histone-lysine N-methyltransferase NSD3 (Homo sapiens) (UniProt Q9BZ95); assay: Inhibition of NSD3 (unknown origin) at 1 to 50 uM by TCA precipitation assay
[2] = tested on: KYSE-150 cell line; assay: Induction of apoptosis in human KYSE-150 cells assessed as caspase 3/7 activation up to 20 uM after 2 days by […]; assay type: functional, cell-based
[3] = target: Histone-lysine N-methyltransferase 2C (Homo sapiens) (UniProt Q8NEZ4); assay: Inhibition of MLL3 (unknown origin) at 1 to 50 uM by scintillation proximity assay
[4] = target: Protein arginine N-methyltransferase 7 (Homo sapiens) (UniProt Q9NVM4); assay: Inhibition of PRMT7 (unknown origin) at 1 to 50 uM by scintillation proximity assay
[5] = target: Histone-lysine N-methyltransferase KMT5C (Homo sapiens) (UniProt Q86Y97); assay: Inhibition of SUV420H2 (unknown origin) at 1 to 50 uM by scintillation proximity assay
Histone-lysine N-methyltransferase KMT5C (Homo sapiens), sequence (Q86Y97 whole entry, looked up): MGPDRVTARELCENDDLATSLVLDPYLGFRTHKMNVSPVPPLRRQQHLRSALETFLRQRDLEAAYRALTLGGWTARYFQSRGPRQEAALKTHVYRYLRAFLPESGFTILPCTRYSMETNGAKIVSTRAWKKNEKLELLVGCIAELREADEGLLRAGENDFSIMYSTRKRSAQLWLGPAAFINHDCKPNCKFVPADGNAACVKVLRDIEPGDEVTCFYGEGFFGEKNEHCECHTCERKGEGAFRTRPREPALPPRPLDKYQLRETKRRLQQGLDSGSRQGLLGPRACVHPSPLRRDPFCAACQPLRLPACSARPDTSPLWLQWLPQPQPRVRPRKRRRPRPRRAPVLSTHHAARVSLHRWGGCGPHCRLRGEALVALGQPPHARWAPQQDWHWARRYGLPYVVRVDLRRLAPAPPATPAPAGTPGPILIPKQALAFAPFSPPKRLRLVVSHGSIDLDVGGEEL

[6] = target: RNA 5'-monophosphate methyltransferase (Homo sapiens) (UniProt Q7Z5W3); assay: Inhibition of BCDIN3D (unknown origin) at 1 to 50 uM by scintillation proximity assay
RNA 5'-monophosphate methyltransferase (Homo sapiens), sequence (Q7Z5W3 whole entry): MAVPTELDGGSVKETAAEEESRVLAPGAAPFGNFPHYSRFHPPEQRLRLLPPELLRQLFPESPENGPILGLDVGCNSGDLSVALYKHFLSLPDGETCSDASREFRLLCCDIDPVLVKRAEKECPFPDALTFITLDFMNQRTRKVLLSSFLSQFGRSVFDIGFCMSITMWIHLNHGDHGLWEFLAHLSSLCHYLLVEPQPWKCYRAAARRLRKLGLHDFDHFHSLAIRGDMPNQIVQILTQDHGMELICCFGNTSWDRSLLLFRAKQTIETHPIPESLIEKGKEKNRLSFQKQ

[7] = tested on: KYSE-150; assay: Antitumor activity against human KYSE-150 cells xenografted in BALB/c mouse assessed as reduction in tumor weight at 500 mg/kg, po administered qd in presence of doxorubicin relative to control; assay type: functional, organism-based
Summary of the method: (§1)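 Mice carrying subcutaneous KYSE-150 xenografts; dosing began day 4 after inoculation. Arms: vehicle (Solutol/ethanol/water 1:1:8 iv qd, plus saline iv once at day 4), inhibitor 500 mg/kg po qd, doxorubicin 10 mg/kg iv once at day 4, or the combination. Tumor area tracked (mean ± SEM); final tumor weight gives T/C; Dunn's method versus vehicle.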

[8] = target: Histone-lysine N-methyltransferase SUV39H1 (Homo sapiens) (UniProt O43463); assay: Inhibition of SUV39H1 (unknown origin) at 1 to 50 uM by scintillation proximity assay
[9] = target: Protein arginine N-methyltransferase 1 (Homo sapiens) (UniProt Q99873); assay: Inhibition of PRMT1 (unknown origin) at 1 to 50 uM by scintillation proximity assay
Protein arginine N-methyltransferase 1 (Homo sapiens), sequence (Q99873 whole entry, looked up): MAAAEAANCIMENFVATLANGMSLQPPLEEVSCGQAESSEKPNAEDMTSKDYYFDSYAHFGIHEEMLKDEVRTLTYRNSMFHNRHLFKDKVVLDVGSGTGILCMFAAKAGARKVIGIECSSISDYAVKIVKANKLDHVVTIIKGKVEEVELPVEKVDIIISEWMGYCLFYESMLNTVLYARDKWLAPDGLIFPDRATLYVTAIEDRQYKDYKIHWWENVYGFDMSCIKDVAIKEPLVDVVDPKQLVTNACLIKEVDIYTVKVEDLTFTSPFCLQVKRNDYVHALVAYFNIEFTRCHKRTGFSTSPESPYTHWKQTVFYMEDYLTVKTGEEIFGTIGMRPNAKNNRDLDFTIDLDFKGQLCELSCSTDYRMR

[10] = target: DNMT3B-DNMT3L complex (Homo sapiens) (UniProt Q9UBC3+Q9UJW3); assay: Inhibition of DNMT3B/3L (unknown origin) at 1 to 50 uM by TCA precipitation assay; assay type: protein-complex assay
[11] = target: DNMT3A2/3L complex (Homo sapiens) (UniProt Q9Y6K1+Q9UJW3); assay: Inhibition of DNMT3A/3L (unknown origin) at 1 to 50 uM by TCA precipitation assay; assay type: protein-complex assay
[12] = target: Protein arginine N-methyltransferase 8 (Homo sapiens) (UniProt Q9NR22); assay: Inhibition of PRMT8 (unknown origin) at 1 to 50 uM by scintillation proximity assay
[13] = target: Protein arginine N-methyltransferase 6 (Homo sapiens) (UniProt Q96LA8); assay: Inhibition of PRMT6 (unknown origin) at 1 to 50 uM by scintillation proximity assay
Protein arginine N-methyltransferase 6 (Homo sapiens), sequence (Q96LA8 whole entry, looked up): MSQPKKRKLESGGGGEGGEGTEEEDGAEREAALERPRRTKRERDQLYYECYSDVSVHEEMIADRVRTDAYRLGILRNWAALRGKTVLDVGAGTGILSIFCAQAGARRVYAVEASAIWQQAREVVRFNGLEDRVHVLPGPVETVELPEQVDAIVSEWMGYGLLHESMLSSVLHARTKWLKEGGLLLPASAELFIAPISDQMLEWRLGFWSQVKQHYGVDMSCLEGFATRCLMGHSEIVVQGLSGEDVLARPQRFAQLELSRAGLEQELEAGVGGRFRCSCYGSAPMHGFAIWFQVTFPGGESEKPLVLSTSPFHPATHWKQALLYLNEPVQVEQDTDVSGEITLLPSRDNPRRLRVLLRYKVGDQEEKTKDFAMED

[14] = target: Histone-lysine N-methyltransferase EHMT1 (Homo sapiens) (UniProt Q9H9B1); assay: Inhibition of EHMT1 (unknown origin) at 1 to 50 uM by scintillation proximity assay
[15] = tested on: Mus musculus; assay: In vivo inhibition of SMYD2 expressed in human KYSE-150 cells xenografted in BALB/c nude mouse assessed as suppression of AHNAK methylation at 10 mg/kg, po administered qd for 3 days by dot-blot analysis relative to untreated control; assay type: functional
Summary of the method: (§2)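 Mice with subcutaneous KYSE-150 tumor xenografts dosed orally once daily for 3 days (vehicle PEG 400/water 8:2), n = 12 per group; tumors then harvested and AHNAK methylation measured ex vivo by dot blot with SY46 antibody; group means ± SD, Student's t test versus vehicle.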

[16] = Blood clearance in rat by LC/MS/MS analysis
[17] = tested on: Mus musculus; assay: In vivo inhibition of SMYD2 expressed in human KYSE-150 cells xenografted in BALB/c nude mouse assessed as suppression of AHNAK methylation at 70 mg/kg, po administered qd for 3 days by dot-blot analysis relative to untreated control; assay type: functional; summary of the method: as §2
[18] = tested on: KYSE-150; assay: Antitumor activity against human KYSE-150 cells xenografted in BALB/c mouse assessed as reduction in tumor area at 500 mg/kg, po administered qd relative to control; assay type: functional, organism-based; summary of the method: as §1
[19] = target: Protein arginine N-methyltransferase 5 (Homo sapiens) (UniProt O14744); assay: Inhibition of PRMT5 (unknown origin) at 1 to 50 uM by scintillation proximity assay
Protein arginine N-methyltransferase 5 (Homo sapiens), sequence (O14744 whole entry): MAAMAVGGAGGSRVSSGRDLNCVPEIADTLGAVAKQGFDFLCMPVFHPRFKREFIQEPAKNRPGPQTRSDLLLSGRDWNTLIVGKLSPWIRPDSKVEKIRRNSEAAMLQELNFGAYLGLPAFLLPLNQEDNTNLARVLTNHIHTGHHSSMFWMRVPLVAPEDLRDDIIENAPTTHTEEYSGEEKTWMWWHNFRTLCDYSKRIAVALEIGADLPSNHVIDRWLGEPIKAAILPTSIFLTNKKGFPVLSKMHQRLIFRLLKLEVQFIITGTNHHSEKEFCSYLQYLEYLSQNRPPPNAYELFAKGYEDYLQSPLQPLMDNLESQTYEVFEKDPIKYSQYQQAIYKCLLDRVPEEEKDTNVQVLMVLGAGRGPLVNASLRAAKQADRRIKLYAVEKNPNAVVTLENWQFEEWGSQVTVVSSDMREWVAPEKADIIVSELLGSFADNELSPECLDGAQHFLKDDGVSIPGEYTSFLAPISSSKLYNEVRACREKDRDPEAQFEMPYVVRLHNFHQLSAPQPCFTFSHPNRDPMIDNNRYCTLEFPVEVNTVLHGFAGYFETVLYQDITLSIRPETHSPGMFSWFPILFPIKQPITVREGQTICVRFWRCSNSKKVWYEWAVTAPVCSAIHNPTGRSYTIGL

[20] = target: Protein N-lysine methyltransferase METTL21A (Homo sapiens) (UniProt Q8WXB1); assay: Inhibition of METTL21A (unknown origin) at 1 to 50 uM by TCA precipitation assay
[21] = tested on: KYSE-150; assay: Antitumor activity against human KYSE-150 cells xenografted in BALB/c mouse assessed as reduction in tumor area at 500 mg/kg, po administered qd in presence of doxorubicin relative to control; assay type: functional, organism-based; summary of the method: as §1
[22] = target: Histone-lysine N-methyltransferase SETD2 (Homo sapiens) (UniProt Q9BYW2); assay: Inhibition of SETD2 (unknown origin) at 1 to 50 uM by scintillation proximity assay
[23] = target: Histone-lysine N-methyltransferase SUV39H2 (Homo sapiens) (UniProt Q9H5I1); assay: Inhibition of SUV39H2 (unknown origin) at 1 to 50 uM by scintillation proximity assay
[24] = tested on: Mus musculus; assay: Time>IC50 for cellular methylation in BALB/c mouse at 10 mg/kg, po qd
Summary of the method: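 Mice were dosed orally once daily at 10–100 mg/kg. Time at steady state with unbound exposure covering the cellular In-Cell Western AHNAK methylation IC50 was estimated.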

[25] = target: Histone-lysine N-methyltransferase ASH1L (Homo sapiens) (UniProt Q9NR48); assay: Inhibition of ASH1L (unknown origin) at 1 to 50 uM by TCA precipitation assay
[26] = target: Protein N-lysine methyltransferase METTL21D (Homo sapiens) (UniProt Q9H867); assay: Inhibition of METTL21D (unknown origin) at 1 to 50 uM by TCA precipitation assay
Protein N-lysine methyltransferase METTL21D (Homo sapiens), sequence (Q9H867 whole entry): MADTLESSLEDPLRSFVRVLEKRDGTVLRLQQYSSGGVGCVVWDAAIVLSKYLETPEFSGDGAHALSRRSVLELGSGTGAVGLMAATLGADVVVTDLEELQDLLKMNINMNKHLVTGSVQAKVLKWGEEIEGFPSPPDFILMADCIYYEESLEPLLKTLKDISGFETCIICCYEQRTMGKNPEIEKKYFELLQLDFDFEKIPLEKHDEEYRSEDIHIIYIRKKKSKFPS

[27] = tested on: KYSE-150 cell line; assay: Potentiation of doxorubicin-induced apoptosis in human KYSE-150 cells assessed as caspase 3/7 activation up to 20 uM after 2 days by […]; assay type: functional, cell-based
[28] = tested on: KYSE-150; assay: Antitumor activity against human KYSE-150 cells xenografted in BALB/c mouse assessed as reduction in tumor weight at 500 mg/kg, po administered qd relative to control; assay type: functional, organism-based; summary of the method: as §1
[29] = tested on: MDA-MB-231; assay: Effect on AHNAK protein levels in human MDA-MB-231 cells at 6.3 to 2000 nM by Western blot analysis; assay type: ADME, cell-based; settings: mda-mb-231, 2 µM
Summary of the method: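 MDA-MB231 cells overexpressing SMYD2 treated with inhibitor over a concentration series; Western blot probed for AHNAK methylation (SY46 antibody) and total AHNAK protein.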

[30] = target: Histone-lysine N-methyltransferase EHMT2 (Homo sapiens) (UniProt Q96KQ7); assay: Inhibition of G9A (unknown origin) at 1 to 50 uM by scintillation proximity assay
Histone-lysine N-methyltransferase EHMT2 (Homo sapiens), sequence (Q96KQ7 whole entry): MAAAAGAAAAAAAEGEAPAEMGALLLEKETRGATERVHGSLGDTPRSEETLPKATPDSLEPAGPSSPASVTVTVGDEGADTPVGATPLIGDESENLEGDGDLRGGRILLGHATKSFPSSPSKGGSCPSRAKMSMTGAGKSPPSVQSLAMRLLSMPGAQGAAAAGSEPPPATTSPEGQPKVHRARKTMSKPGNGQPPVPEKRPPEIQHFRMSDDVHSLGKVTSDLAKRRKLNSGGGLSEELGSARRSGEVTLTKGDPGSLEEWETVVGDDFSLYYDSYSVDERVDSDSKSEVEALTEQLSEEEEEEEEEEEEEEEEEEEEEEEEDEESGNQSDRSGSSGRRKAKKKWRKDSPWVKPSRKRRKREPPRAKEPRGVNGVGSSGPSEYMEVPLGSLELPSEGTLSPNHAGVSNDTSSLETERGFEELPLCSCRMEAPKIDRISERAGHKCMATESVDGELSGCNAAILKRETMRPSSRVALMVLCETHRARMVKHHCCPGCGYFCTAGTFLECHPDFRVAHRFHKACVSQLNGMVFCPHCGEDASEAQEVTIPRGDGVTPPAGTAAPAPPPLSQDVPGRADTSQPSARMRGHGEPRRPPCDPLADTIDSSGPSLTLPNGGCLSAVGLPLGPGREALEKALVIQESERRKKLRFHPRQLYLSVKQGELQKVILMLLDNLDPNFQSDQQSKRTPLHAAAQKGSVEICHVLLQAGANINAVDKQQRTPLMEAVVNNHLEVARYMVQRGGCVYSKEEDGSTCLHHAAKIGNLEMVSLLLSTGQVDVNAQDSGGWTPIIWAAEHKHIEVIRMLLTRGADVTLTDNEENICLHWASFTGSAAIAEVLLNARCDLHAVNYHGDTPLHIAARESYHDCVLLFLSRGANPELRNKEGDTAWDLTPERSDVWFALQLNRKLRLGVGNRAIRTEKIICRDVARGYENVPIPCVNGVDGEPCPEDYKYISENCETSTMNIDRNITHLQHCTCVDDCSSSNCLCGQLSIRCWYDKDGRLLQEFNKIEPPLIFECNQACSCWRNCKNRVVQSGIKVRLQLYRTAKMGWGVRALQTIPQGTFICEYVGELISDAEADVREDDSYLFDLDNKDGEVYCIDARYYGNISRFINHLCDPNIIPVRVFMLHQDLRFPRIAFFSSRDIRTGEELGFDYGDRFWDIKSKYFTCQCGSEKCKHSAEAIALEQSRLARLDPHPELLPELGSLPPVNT

Histone-lysine N-methyltransferase NSD3 (Homo sapiens), sequence (Q9BZ95 whole entry): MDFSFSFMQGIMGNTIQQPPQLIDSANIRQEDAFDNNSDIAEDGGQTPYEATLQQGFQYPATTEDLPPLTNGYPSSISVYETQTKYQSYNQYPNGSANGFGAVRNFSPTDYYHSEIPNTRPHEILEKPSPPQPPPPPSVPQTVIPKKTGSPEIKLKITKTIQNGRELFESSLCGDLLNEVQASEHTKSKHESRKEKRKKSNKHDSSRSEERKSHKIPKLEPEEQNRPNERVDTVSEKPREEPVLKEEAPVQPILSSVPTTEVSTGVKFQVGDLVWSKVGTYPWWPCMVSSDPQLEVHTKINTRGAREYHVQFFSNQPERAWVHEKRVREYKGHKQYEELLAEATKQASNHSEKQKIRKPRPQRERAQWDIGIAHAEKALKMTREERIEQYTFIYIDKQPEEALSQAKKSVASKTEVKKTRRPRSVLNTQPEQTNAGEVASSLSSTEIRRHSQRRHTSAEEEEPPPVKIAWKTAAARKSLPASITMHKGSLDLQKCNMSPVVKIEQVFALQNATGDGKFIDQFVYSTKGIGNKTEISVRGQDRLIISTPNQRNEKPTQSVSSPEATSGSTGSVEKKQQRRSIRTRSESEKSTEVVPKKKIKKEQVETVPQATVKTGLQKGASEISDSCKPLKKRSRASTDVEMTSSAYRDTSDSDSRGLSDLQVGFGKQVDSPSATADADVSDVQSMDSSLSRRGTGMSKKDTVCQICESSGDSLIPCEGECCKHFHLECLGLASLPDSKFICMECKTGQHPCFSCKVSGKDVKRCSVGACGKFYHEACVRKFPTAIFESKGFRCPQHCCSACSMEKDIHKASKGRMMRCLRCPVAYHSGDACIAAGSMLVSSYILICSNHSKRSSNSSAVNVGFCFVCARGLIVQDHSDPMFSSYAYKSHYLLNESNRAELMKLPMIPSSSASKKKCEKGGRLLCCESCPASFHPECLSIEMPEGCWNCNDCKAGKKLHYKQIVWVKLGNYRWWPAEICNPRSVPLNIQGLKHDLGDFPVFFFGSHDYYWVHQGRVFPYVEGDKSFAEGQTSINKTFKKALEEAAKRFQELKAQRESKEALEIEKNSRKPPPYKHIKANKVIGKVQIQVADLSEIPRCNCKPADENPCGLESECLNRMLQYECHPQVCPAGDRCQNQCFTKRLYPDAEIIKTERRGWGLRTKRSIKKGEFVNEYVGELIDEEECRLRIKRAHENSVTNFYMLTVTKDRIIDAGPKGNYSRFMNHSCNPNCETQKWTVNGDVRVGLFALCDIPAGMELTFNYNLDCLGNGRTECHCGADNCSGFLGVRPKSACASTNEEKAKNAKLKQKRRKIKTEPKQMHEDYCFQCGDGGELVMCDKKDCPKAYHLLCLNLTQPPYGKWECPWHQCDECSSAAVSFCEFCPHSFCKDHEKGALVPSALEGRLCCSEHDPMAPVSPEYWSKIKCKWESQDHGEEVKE

- inhibition [1]: inactive
- inhibition [3]: inactive
- inhibition [4]: inactive
- inhibition [5]: inactive
- inhibition [6]: inactive
- inhibition [8]: inactive
- inhibition [9]: inactive
- inhibition [10]: inactive
- inhibition [11]: inactive
- inhibition [12]: inactive
- inhibition [13]: inactive
- inhibition [14]: inactive
- clearance [16]: 26.7 mL/min/kg
- inhibition [19]: inactive
- inhibition [20]: inactive
- inhibition [22]: inactive
- inhibition [23]: inactive
- inhibition [25]: inactive
- inhibition [26]: inactive
- inhibition [30]: inactive
SMILES: CCN(C(=O)CO)[C@H]1CN(/C(=N\C#N)Nc2cccc(OC(F)F)c2)N=C1c1ccc(Cl)c(Cl)c1
- Activity [2]: inactive
- Activity [7]: Active
- T/C [15]: 1
- T/C [17]: 0.73
- Activity [18]: inactive
- Activity [21]: Active
- Time [24]: 9 h
- Activity [27]: Active
- Activity [28]: inactive
- Activity [29]: Non-toxic
